Experimental data: ChEMBL document CHEMBL1132477, “Design and synthesis of novel alpha(1)(a) adrenoceptor-selective antagonists. 2. Approaches to eliminate opioid agonist metabolites via modification of linker and 4-methoxycarbonyl-4-phenylpiperidine moiety” (J Med Chem, 1999)

How the values were obtained:
[1] = species: Rattus norvegicus; assay: Duration of action in rat; type: ADME, organism-based; conditions: in vivo
[2] = species: Rattus norvegicus; assay: Dose required to inhibit 50% of contractile responses induced by phenylephrine in rat prostate.; type: functional, Prostate gland
[3] = molecular target: T1, Alpha-1D adrenergic receptor (Homo sapiens, UniProt P25100); assay: In vitro binding affinity against alpha-1D adrenergic receptor (cloned human).
T1 sequence (P25100 whole entry): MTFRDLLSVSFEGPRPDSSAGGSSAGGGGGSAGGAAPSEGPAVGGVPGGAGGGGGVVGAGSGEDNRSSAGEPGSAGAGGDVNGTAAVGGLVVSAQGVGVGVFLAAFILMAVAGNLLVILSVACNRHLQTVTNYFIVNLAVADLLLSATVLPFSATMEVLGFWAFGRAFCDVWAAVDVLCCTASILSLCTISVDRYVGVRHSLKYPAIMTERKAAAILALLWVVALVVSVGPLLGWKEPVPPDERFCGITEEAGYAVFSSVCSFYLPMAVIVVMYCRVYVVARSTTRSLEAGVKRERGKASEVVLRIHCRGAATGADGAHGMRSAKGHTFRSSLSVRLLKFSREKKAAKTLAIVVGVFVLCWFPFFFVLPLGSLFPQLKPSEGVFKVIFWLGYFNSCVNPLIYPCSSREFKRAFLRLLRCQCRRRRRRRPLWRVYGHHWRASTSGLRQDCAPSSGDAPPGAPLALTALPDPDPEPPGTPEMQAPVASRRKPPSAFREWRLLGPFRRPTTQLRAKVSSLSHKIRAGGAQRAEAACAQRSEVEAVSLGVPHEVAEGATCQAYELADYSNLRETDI

[4] = species: Canis familiaris; assay: Potency to inhibit phenylephrine induced intraurethral pressure in dog.; type: functional, Canis lupus familiaris, Urethra
Summary of the method: (§1)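 In dogs, diastolic blood pressure and intraurethral pressure were stimulated with phenylephrine. Antagonist potency was expressed as Kb in µg/kg.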

[5] = species: Rattus norvegicus; assay: Antagonism against norepinephrine induced contractions in rat aorta.; type: functional
[6] = Bioavailability in rat; type: ADME, organism-based; conditions: in vivo
[7] = species: Rattus norvegicus; assay: Antagonism against phenylephrine induced contractions in rat prostate.; type: functional, Prostate gland
[8] = molecular target: Mu-type opioid receptor (Mus musculus, UniProt P42866); assay: Binding affinity against opioid receptor
Chain of Mu-type opioid receptor (P42866 whole entry): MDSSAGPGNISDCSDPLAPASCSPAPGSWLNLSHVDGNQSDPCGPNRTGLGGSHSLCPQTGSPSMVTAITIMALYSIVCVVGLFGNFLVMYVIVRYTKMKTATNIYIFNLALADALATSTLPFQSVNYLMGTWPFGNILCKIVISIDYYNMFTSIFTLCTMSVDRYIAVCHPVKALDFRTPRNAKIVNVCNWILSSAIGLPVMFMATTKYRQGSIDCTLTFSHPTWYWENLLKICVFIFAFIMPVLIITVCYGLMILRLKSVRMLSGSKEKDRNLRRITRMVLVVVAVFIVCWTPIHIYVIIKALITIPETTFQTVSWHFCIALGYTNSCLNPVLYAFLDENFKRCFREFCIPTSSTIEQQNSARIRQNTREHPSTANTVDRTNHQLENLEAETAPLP

[9] = species: Canis familiaris; assay: Potency to inhibit phenylephrine induced diastolic blood pressure in dog.; type: functional, Canis lupus familiaris, Artery; summary of the method: as §1
[10] = molecular target: Adrenergic receptor alpha-1 (Homo sapiens) (UniProt P35348+P25100+P35368); assay: Selectivity ratio( alpha-1b,1d/alpha1a); type: protein assay
[11] = molecular target: T2, Alpha-1A adrenergic receptor (Homo sapiens, UniProt P35348); assay: In vitro binding affinity against alpha-1A adrenergic receptor of human clones
T2 sequence (P35348 whole entry): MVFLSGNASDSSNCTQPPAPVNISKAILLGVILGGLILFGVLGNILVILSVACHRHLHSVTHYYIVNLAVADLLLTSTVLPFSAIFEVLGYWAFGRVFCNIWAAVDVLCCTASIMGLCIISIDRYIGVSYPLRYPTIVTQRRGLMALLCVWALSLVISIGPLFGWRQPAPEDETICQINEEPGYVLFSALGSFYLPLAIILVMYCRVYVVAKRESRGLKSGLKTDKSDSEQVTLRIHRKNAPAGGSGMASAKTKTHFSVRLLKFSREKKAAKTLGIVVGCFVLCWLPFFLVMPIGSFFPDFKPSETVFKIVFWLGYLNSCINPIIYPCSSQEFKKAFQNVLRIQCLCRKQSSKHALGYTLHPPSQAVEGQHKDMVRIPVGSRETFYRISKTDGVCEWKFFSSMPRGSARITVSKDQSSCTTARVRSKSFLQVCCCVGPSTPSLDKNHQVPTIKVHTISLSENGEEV

[12] = Plasma half life in dog; type: ADME, organism-based, Canis lupus familiaris
[13] = Plasma half life in rat; type: ADME, organism-based
[14] = Bioavailability in dog; type: ADME, organism-based, Canis lupus familiaris; conditions: in vivo
[15] = molecular target: T3, Alpha-1B adrenergic receptor (Homo sapiens, UniProt P35368); assay: In vitro binding affinity against Alpha-1B adrenergic receptor cloned from human.
T3 sequence (P35368 whole entry): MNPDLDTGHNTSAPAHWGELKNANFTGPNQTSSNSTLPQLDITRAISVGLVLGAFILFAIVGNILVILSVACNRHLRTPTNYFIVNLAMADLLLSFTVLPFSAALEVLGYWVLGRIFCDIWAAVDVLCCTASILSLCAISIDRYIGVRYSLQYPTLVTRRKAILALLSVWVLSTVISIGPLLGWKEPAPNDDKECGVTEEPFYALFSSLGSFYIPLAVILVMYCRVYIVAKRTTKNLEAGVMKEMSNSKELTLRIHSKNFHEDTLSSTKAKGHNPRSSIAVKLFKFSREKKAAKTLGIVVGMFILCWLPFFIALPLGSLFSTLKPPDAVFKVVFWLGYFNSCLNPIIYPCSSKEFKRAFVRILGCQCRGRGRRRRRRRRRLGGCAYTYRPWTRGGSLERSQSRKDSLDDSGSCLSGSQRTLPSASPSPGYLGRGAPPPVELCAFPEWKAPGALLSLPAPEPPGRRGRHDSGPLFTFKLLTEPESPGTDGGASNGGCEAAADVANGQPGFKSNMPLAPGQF

CCC1=C(C(N)=O)C(c2ccc(F)cc2F)N(C(=O)NCCCN2CCC(C#N)(c3ccccc3)CC2)C(=O)N1 (stereo not given)
Time [1]: 1.5 h
AD50 [2]: 0.018 mg/kg
Ki [3]: 1280 nM
Kb [4]: 14.2 µg/kg
Kb [5]: > 1000 nM
bioavailability [6]: 8%
Kb [7]: 2.2 nM
Ki [8]: 51000 nM
Kb [9]: >300 µg/kg
Ratio [10]: > 900
Ki [11]: 0.7 nM
half-life [12]: 2.3 h
half-life [13]: 0.4 h
bioavailability [14]: 32%
Ki [15]: 610 nM
